Results published in ChEMBL document CHEMBL3120099, “Novel S1P(1) receptor agonists--part 2: from bicyclo[3.1.0]hexane-fused thiophenes to isobutyl substituted thiophenes” (J Med Chem, 2014).
The source made the active and inactive calls. The calls are words filed in the database; no cut-off is given here.

Experiments:
Rattus norvegicus [1] = experiment: Lymphopenic activity in Wistar rat assessed as reduction in blood lymphocyte count at 10 mg/kg, po after 24 hrs; assay type: functional
Outline: (§1)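 Normotensive male Wistar rats given 1–10 mg/kg by gavage in 5% DMSO/7.5% succinylated gelatin. Blood taken before and 3, 6 and 24 h after dosing, with later times for some compounds. Lymphocytes counted by hematology analyzer. % LC change calculated per animal relative to the predose value (=100%). Mean ± SEM.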

Rattus norvegicus [2] = experiment: Lymphopenic activity in Wistar rat assessed as reduction in blood lymphocyte count at 3 mg/kg, po after 6 hrs; assay type: functional; set-up: scale not given: the % may be the effect or the level left; outline: as §1
[3] = target: Sphingosine 1-phosphate receptor 1 (Homo sapiens, UniProt P21453); experiment: Agonist activity at human recombinant S1P1 receptor expressed in CHO cells assessed as membrane-bound 35S-GTPgammaS incubated 30 mins prior to substrate addition measured after 1 hr by topcount scintillation counting analysis; assay type: functional, cell-based
Rattus norvegicus [4] = experiment: Lymphopenic activity in Wistar rat assessed as reduction in blood lymphocyte count at 10 mg/kg, po after 3 hrs; assay type: functional; set-up: scale not given: the % may be the effect or the level left; outline: as §1
[5] = target: Sphingosine 1-phosphate receptor 3 (Homo sapiens, UniProt Q99500); experiment: Agonist activity at human recombinant S1P3 receptor expressed in CHO cells assessed as membrane-bound 35S-GTPgammaS incubated 30 mins prior to substrate addition measured after 1 hr by topcount scintillation counting analysis; assay type: functional, cell-based
Rattus norvegicus [6] = experiment: Lymphopenic activity in Wistar rat assessed as reduction in blood lymphocyte count at 10 mg/kg, po after 6 hrs; assay type: functional; set-up: scale not given: the % may be the effect or the level left; outline: as §1
Rattus norvegicus [7] = experiment: Lymphopenic activity in Wistar rat assessed as reduction in blood lymphocyte count at 3 mg/kg, po after 3 hrs; assay type: functional; set-up: scale not given: the % may be the effect or the level left; outline: as §1
Rattus norvegicus [8] = experiment: Lymphopenic activity in Wistar rat assessed as reduction in blood lymphocyte count at 3 mg/kg, po after 24 hrs; assay type: functional; set-up: scale not given: the % may be the effect or the level left; outline: as §1
[9] = Plasma concentration in Wistar rat at 10 mg/kg, po after 6 days; assay type: ADME, organism-based; set-up: dose 10 mg/kg, route oral
[10] = Plasma concentration in Wistar rat at 10 mg/kg, po after 1.7 hrs; assay type: ADME, organism-based; set-up: dose 10 mg/kg, route oral
Outline: (§2)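 Male Wistar rats given 10 mg/kg orally in 5% DMSO/succinylated gelatin. At selected times, anesthesia with thiobutobarbital 150 mg/kg ip, laparotomy and thoracic lymph duct catheter. Mesenteric lymph collected for at least 10 min, with a plasma sample at mid-collection. Methanol precipitation, then LC-MS-MS with internal standard.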

[11] = AUC (0 to 24 hrs) in Wistar rat mesenteric lymph at 10 mg/kg, po; assay type: ADME, organism-based, Mesenteric lymph node; set-up: time < 24 hr, dose 10 mg/kg, route oral; conditions: in vivo
[12] = Tmax in Wistar rat plasma at 10 mg/kg, po; assay type: ADME, organism-based; set-up: dose 10 mg/kg, route oral; outline: as §2
[13] = Volume of distribution at steady state in Wistar rat at 1 mg/kg, iv; assay type: ADME, organism-based; set-up: dose 1 mg/kg, route intravenous; conditions: in vivo, read-out: Vdss
Outline: (§3)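 Male Wistar rats (~250 g), jugular vein and carotid artery catheters implanted 2 days before dosing under isoflurane with buprenorphine analgesia. 1 mg/kg given as a 5 min jugular infusion in aqueous mixed micellar vehicle (phospholipids, bile acids). Serial EDTA blood sampling up to 24 h. Plasma analysed by LC-MS-MS after methanol precipitation. Noncompartmental analysis.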

[14] = Oral bioavailability in Wistar rat at 10 mg/kg; assay type: ADME, organism-based; conditions: in vivo
Outline: (§4)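 Male Wistar rats (~250 g), 10 mg/kg by gavage as a DMSO solution added to 7.5% succinylated gelatin in water (5% DMSO final). Sublingual blood under light isoflurane predose and at 0.5, 1, 2, 3, 4, 6, 8, 24 h into EDTA. Plasma LC-MS-MS after methanol precipitation. Noncompartmental parameters. Bioavailability referenced to 1 mg/kg iv.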

[15] = Cmax in Wistar rat mesenteric lymph at 10 mg/kg, po; assay type: ADME, organism-based, Mesenteric lymph node; set-up: dose 10 mg/kg, route oral; outline: as §2
[16] = Drug uptake in Wistar rat mesenteric lymph at 10 mg/kg, po after 6 hrs; assay type: ADME, organism-based, Mesenteric lymph node; set-up: dose 10 mg/kg, route oral; conditions: read-out: Drug uptake; outline: as §2
[17] = Lipophilicity, log D of the compound at pH 7.4; assay type: physicochemical; conditions: buffer
Plasma [18] = experiment: AUC (0 to 24 hrs) in Wistar rat plasma at 10 mg/kg, po; assay type: ADME, organism-based; set-up: time < 24 hr, dose 10 mg/kg, route oral; conditions: in vivo
Rattus norvegicus [19] = experiment: Clearance in Wistar rat at 1 mg/kg, iv; assay type: ADME, organism-based; set-up: dose 1 mg/kg, route intravenous; conditions: in vivo; outline: as §3
[20] = Plasma concentration in Wistar rat at 10 mg/kg, po after 1 hr; assay type: ADME, organism-based; set-up: dose 10 mg/kg, route oral; outline: as §2
[21] = Drug uptake in Wistar rat mesenteric lymph at 10 mg/kg, po after 2.3 hrs; assay type: ADME, organism-based, Mesenteric lymph node; set-up: dose 10 mg/kg, route oral; conditions: read-out: Drug uptake; outline: as §2
[22] = Drug uptake in Wistar rat mesenteric lymph at 10 mg/kg, po after 1.7 hrs; assay type: ADME, organism-based, Mesenteric lymph node; set-up: dose 10 mg/kg, route oral; conditions: read-out: Drug uptake; outline: as §2
[23] = Plasma concentration in Wistar rat at 10 mg/kg, po after 24.8 hrs; assay type: ADME, organism-based; set-up: dose 10 mg/kg, route oral; outline: as §2
[24] = Plasma concentration in Wistar rat at 10 mg/kg, po after 24 hrs; assay type: ADME, organism-based; set-up: dose 10 mg/kg, route oral
[25] = Plasma concentration in Wistar rat at 10 mg/kg, po after 2.3 hrs; assay type: ADME, organism-based; set-up: dose 10 mg/kg, route oral; outline: as §2
[26] = Half life in Wistar rat at 1 mg/kg, iv; assay type: ADME, organism-based; set-up: dose 1 mg/kg, route intravenous; conditions: in vivo; outline: as §3
[27] = Tmax in Wistar rat at 10 mg/kg, po; assay type: ADME, organism-based; set-up: dose 10 mg/kg, route oral; conditions: in vivo; outline: as §4
[28] = Intrinsic clearance in Wistar rat hepatocytes assessed per 10^6 cells at 1 uM by LC-MS/MS analysis; assay type: ADME, cell-based, Hepatocyte; conditions: read-out: CLH
Outline: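 Male rat hepatocytes from two-step collagenase perfusion (viability ≥85%), plated at 5.0 × 10^5 viable cells/mL on collagen and preincubated ~3 h at 37 °C, 5% CO2. Compound at 1 µM final. Duplicate wells sampled at 0–24 h with methanol/0.3% SDS. LC-MS-MS (MRM). CLint from initial first-order disappearance rates.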

[29] = Plasma concentration in Wistar rat at 10 mg/kg, po after 3 hrs; assay type: ADME, organism-based; set-up: dose 10 mg/kg, route oral
[30] = Tmax in Wistar rat mesenteric lymph at 10 mg/kg, po; assay type: ADME, organism-based, Mesenteric lymph node; set-up: dose 10 mg/kg, route oral; outline: as §2
[31] = Drug uptake in Wistar rat mesenteric lymph at 10 mg/kg, po after 1 hr; assay type: ADME, organism-based, Mesenteric lymph node; set-up: dose 10 mg/kg, route oral; conditions: read-out: Drug uptake; outline: as §2
[32] = Plasma concentration in Wistar rat at 10 mg/kg, po after 6 hrs; assay type: ADME, organism-based; set-up: dose 10 mg/kg, route oral
[33] = Drug uptake in Wistar rat mesenteric lymph at 10 mg/kg, po after 3 hrs; assay type: ADME, organism-based, Mesenteric lymph node; set-up: dose 10 mg/kg, route oral; conditions: read-out: Drug uptake; outline: as §2
[34] = AUC (0 to 24 hrs) in Wistar rat at 10 mg/kg, po; assay type: ADME, organism-based; set-up: time < 24 hr, dose 10 mg/kg, route oral; conditions: plasma
[35] = Plasma concentration in Wistar rat at 10 mg/kg, po after 3 days; assay type: ADME, organism-based; set-up: dose 10 mg/kg, route oral
[36] = Cmax in Wistar rat at 10 mg/kg, po; assay type: ADME, organism-based; set-up: dose 10 mg/kg, route oral; conditions: in vivo; outline: as §4
Rattus norvegicus [37] = experiment: Lymphopenic activity in Wistar rat assessed as reduction in blood lymphocyte count at 10 mg/kg, po after 72 hrs; assay type: functional; outline: as §1
[38] = Cmax in Wistar rat plasma at 10 mg/kg, po; assay type: ADME, organism-based; set-up: dose 10 mg/kg, route oral; outline: as §2
[39] = Drug uptake in Wistar rat mesenteric lymph at 10 mg/kg, po after 24.8 hrs; assay type: ADME, organism-based, Mesenteric lymph node; set-up: dose 10 mg/kg, route oral; conditions: read-out: Drug uptake; outline: as §2
Rattus norvegicus [40] = experiment: Lymphopenic activity in Wistar rat assessed as reduction in blood lymphocyte count at 10 mg/kg, po after 144 hrs; assay type: functional; outline: as §1
Rattus norvegicus [41] = experiment: Lymphopenic activity in Wistar rat assessed as reduction in blood lymphocyte count at 10 mg/kg, po after 96 hrs; assay type: functional; set-up: scale not given: the % may be the effect or the level left; outline: as §1
[42] = Intrinsic clearance in Wistar rat liver microsomes at 1 uM by LC-MS/MS analysis; assay type: ADME; conditions: read-out: CLH
Outline: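 Pooled male Wistar rat liver microsomes at 0.5 mg/mL protein. Compound at 1 µM, 37 °C, DMSO ≤0.1%. Started with NADPH-regenerating system (NADP, glucose 6-phosphate, MgCl2, G6PDH, pH 7.4 phosphate). Quenched with ice-cold methanol at times up to 15 min, then LC-MS-MS.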

Plasma [43] = experiment: AUC (0 to 6.4 hrs) in Wistar rat plasma at 10 mg/kg, po; assay type: ADME, organism-based; set-up: time < 6.4 hr, dose 10 mg/kg, route oral; conditions: in vivo
[44] = AUC (0 to 6.4 hrs) in Wistar rat mesenteric lymph at 10 mg/kg, po; assay type: ADME, organism-based, Mesenteric lymph node; set-up: time < 6.4 hr, dose 10 mg/kg, route oral; conditions: in vivo

Sequence of Sphingosine 1-phosphate receptor 3 (Q99500 whole entry): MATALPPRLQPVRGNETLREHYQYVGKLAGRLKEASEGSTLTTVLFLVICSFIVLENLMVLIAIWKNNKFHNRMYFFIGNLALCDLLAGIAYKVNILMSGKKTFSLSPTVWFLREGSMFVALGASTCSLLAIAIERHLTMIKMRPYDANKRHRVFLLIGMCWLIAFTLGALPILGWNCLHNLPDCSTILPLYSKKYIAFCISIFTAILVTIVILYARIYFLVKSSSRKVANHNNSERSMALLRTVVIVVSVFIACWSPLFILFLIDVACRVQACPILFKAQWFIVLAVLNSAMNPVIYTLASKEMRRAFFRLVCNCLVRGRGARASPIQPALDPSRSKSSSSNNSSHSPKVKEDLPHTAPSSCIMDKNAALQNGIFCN
Sequence of Sphingosine 1-phosphate receptor 1 (P21453 whole entry): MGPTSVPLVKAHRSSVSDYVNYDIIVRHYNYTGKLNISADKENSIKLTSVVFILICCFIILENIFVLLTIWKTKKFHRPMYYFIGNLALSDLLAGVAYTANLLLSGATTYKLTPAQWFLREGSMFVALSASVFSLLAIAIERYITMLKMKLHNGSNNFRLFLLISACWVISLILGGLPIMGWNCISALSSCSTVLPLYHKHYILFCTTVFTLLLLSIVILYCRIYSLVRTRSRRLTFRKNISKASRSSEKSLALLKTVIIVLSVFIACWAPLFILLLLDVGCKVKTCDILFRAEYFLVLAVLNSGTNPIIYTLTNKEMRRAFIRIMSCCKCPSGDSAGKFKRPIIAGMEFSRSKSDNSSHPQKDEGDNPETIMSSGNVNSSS

Row | Compound | % change in blood lymphocyte count from predose (Rattus norvegicus [1]) [%] | EC50 [3] [nM] | Activity (Rattus norvegicus [4]) | EC50 [5] [nM] | Activity (Rattus norvegicus [6]) | Tmax [12] [h] | Vd [13] [L/kg] | bioavailability [14] [%] | Cmax [15] [ng/mL] | logD [17] | clearance (Rattus norvegicus [19]) [mL/min/kg] | concentration at 24 h [24] [ng/mL] | half-life [26] [h] | Tmax [27] [h] | hepatocyte CLint at 1 µM [28] [µL/min/1e6 cells] | concentration at 3 h [29] [ng/mL] | Tmax [30] [h] | concentration at 6 h [32] [ng/mL] | AUC(0-t) at 24 h [34] [ng·h/mL] | Cmax [36] [ng/mL] | further results
1 | Cc1cc(-c2noc(-c3scc(CC(C)C)c3C)n2)cc(C)c1OCC(O)CNC(=O)CO (racemic) | -80 | 1.5 | -72% | 528 | -79% | – | – | – | – | – | – | – | – | – | – | – | – | – | – | – | Activity (Rattus norvegicus [2]): -79%; Activity (Rattus norvegicus [7]): -67%; Activity (Rattus norvegicus [8]): -27%
2 | CCc1cc(-c2noc(-c3sc(CC)c4c3CCC(C)(C)C4)n2)cc(C)c1OC[C@@H](O)CNC(=O)CO | – | 4.6 | – | 8.9 | – | 6 | 3.5 | > 33 | 8090 | 4.3 | 2 | 530 | 21 | 6 | 3.1 | 132 | 3 | 911 | 28100 | 1450 | concentration at 144 h [9]: 66 ng/mL; concentration at 1.7 h [10]: 58.1 ng/mL; AUC [11]: 70500 ng·h/mL; Activity (Rattus norvegicus [1]): Active; concentration at 6 h [16]: 4590 ng/mL; AUC (Plasma [18]): 1660 ng·h/mL; concentration at 1 h [20]: 44.4 ng/mL; concentration at 2.3 h [21]: 4600 ng/mL; concentration at 1.7 h [22]: 4340 ng/mL; concentration at 24.8 h [23]: 680 ng/mL; concentration at 2.3 h [25]: 123 ng/mL; concentration at 1 h [31]: 5790 ng/mL; concentration at 3 h [33]: 8090 ng/mL; concentration at 72 h [35]: 236 ng/mL; Activity (Rattus norvegicus [37]): Active; Cmax [38]: 911 ng/mL; concentration at 24.8 h [39]: 684 ng/mL; Activity (Rattus norvegicus [40]): Active
3 | Cc1cc(-c2noc(-c3sc(C)c4c3C[C@@H]3[C@H]4C3(C)C)n2)cc(C)c1OCC(O)CNC(=O)CO (mixture of isomers) | -73 | – | -66% | – | -69% | – | – | – | – | – | – | – | – | – | – | – | – | – | – | – | Activity (Rattus norvegicus [41]): 30%
4 | CCc1cc(CCC(=O)c2sc(CC)c3c2CCC(C)(C)C3)cc(C)c1OCC(O)CNC(=O)CO (racemic) | – | 0.6 | Active | 141 | Active | – | 2.8 | 8 | – | – | 46 | < 1.5 | 1.7 | 0.5 | 107 | 32 | – | 10 | 276 | 141 | microsomal CLint at 1 µM [42]: > 1250 µL/min/mg
5 | CCc1cc(-c2noc(-c3sc(CC)c4c3CCC(C)(C)C4)n2)cc(C)c1OC[C@@H](O)CO | – | 2.4 | – | 15 | – | 6.4 | – | – | 9050 | 5.4 | – | – | – | – | – | – | 1.4 | – | – | – | AUC (Plasma [43]): 1880 ng/mL/h; AUC [44]: 31300 ng/mL/h; Cmax [38]: 376 ng/mL
